Assay results pooled from the literature.
Each line is one published result; the experiments were not run side by side.
Target: Tyrosine-protein kinase Lyn (LYN, Homo sapiens, UniProt P07948)

For O=C(c1ccc(Nc2ncc(Cl)c(-c3cc4ccccc4s3)n2)cc1)N1CCC(N2CCCC2)CC1, the remaining binding was 83% (binding, competition with immobilised ligand; 1 µM).
The remaining binding of CN(C)C(=O)Cn1cc(-c2nc([C@@](C)(c3ccc(-c4cnc(N)nc4)cc3)C3CC3)no2)cn1 is reported as 87% (cell-free assay, competition with immobilised ligand; 1 µM).
COc1ccnn2ncc(-c3ccnc(N(C)C)n3)c12 has a remaining binding of 100% (binding; 1 µM).
The remaining binding of CSc1cccnc1N1CCN(Cc2nc3ccccc3[nH]2)CC1 is reported as 95% (cell-free assay, competition with immobilised ligand; 1 µM).
The remaining binding of C[C@@H]1CCN(c2nccc(-c3cnn4ncccc34)n2)C1 is reported as 93% (binding; 1 µM).
COc1cnc(Nc2cccc(S(N)(=O)=O)c2)nc1N1CCN(c2ccccc2)C(=O)C1 gave a remaining binding of 100% (binding, competition with immobilised ligand; 1 µM).
The remaining binding of Nc1cnc(N2CCc3cc(S(=O)(=O)Nc4c(F)cc(Cl)cc4F)cc(N4CCCC4=O)c32)nc1 is reported as 88% (cell-free assay, competition with immobilised ligand; 1 µM).
The remaining binding of O=C(NCCCN1CCOCC1)c1ccc(Nc2nccc(-c3cc4ccccc4s3)n2)cc1 is reported as 94% (binding, competition with immobilised ligand; 1 µM).
c1cnn2ncc(-c3ccnc(N4CCC45COC5)n3)c2c1 has a remaining binding of 88% (binding; 1 µM).
With CCN1CCN(Cc2ccc(C(=O)Nc3ccc(C)c(Oc4ccc5c(c4)CC(=O)N5)c3)cc2C(F)(F)F)CC1 the remaining binding was 52% (binding, competition with immobilised ligand; 1 µM).
For CC1CCCN1c1nccc(-c2cnn3ncccc23)n1 (stereo not shown), the remaining binding was 84% (binding; 1 µM).
With COCCOc1nc(-c2ccc(Cl)nc2)nc2c1CN(C(=O)c1ncn3ccccc13)CC2 the remaining binding was 73% (cell-free assay, competition with immobilised ligand; 0.1 µM).
N[C@@H]1CCN(c2nccc(-c3cnn4ncccc34)n2)C1 has a remaining binding of 100% (binding; 1 µM).
For CCC(=O)N[C@@H]1CC[C@H](C(=O)N(C)c2ccc(-c3nc4ccccc4o3)cc2)C1, the remaining binding was 92% (cell-free assay, competition with immobilised ligand; 1 µM).
O=C(NCC1CCOCC1)c1n[nH]cc1NC(=O)c1c(F)cccc1F has a remaining binding of 92% (binding, competition with immobilised ligand; 1 µM).
With c1cncc(-c2cccc(Nc3nccc(NC4CCCCC4)n3)c2)c1 the remaining binding was 48% (binding, competition with immobilised ligand; 10 µM).
